Source: ChEMBL document CHEMBL1681681, “Synthesis and anti-migrative evaluation of moverastin derivatives” (Bioorg Med Chem Lett, 2011)

What was measured:
[1] = target: Protein farnesyltransferase (Homo sapiens, UniProt P49354+P49356); assay: Inhibition of protein farnesyltransferase from human EC17 cells using [3H]FPP and […]-H-Ras; type: cell-based
Method in brief: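 FTase is partially purified from EC17 cells. It is incubated with [3H]-farnesylpyrophosphate plus recombinant GST-H-Ras as substrates, with or without test compound. Compounds are tested up to 100 µM.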

[2] = Antimigratory activity against human EC17 cells assessed as inhibition of migration after 24 hrs by chemotaxis cell chamber assay; type: functional, cell-based; settings: EC17, 24 h
Method in brief: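 Chemotaxis chamber: EC17 cells in upper chamber with graded compound concentrations; lower chamber holds EC17-conditioned medium (from 24 h cultures in RPMI1640 + 1% FBS) as chemoattractant. After 24 h, cells migrated through the filter to its lower side are counted. Counts are mean SD of five fields. IC50 is derived from these counts.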

[3] = Cytotoxicity against human EC17 cells assessed as cell viability by trypan blue dye; type: cell-based
Method in brief: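 EC17 cells are tested for viability by trypan blue dye exclusion. The 50% inhibitory concentration for viability is estimated from this assay.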

SMILES	IC50 [1] [µM]	IC50 [2] [µM]	IC50 [3] [µM]
C=C(CCC12CC3CC(CC(C3)C1)C2)C(O)Cc1c(O)cc(C)c(C=O)c1O (centres undefined)	> 100	6.52	55
C=C(CC[C@@]1(C)[C@H](C)CCC(=O)[C@@H]1C)C(O)Cc1c(O)cc(C)cc1O (some centres undefined)	> 100	21.4	> 28
Cc1cc(O)c(CC(O)C(C)CC[C@H]2[C@@H](C)CCCC2(C)C)c(O)c1C=O (relative stereo)	> 100	2.12	16
C=C(CC[C@H]1[C@@H](C)CCCC1(C)C)C(=O)Cc1c(O)cc(C)c(C=O)c1O (relative stereo)	> 100	4.41	18
Cc1cc(O)c2c(c1C=O)OCC(CC[C@H]1[C@@H](C)CCCC1(C)C)=CC2 (relative stereo)	> 100	2	18
C=C(CC[C@H]1[C@@H](C)CCCC1(C)C)C(O)Cc1c(OC)cc(C)c(C=O)c1O (relative stereo)	> 100	4.57	18
C=C(CC[C@H]1[C@@H](C)CCCC1(C)C)C(O)Cc1c(O)cc(C)cc1O (relative stereo)	> 100	2.17	17
C=C(CC[C@@]1(C)[C@H](C)CCC(=O)[C@@H]1C)[C@H](O)Cc1c(O)cc(C)c(C=O)c1O [MOVERASTIN A]	> 100	7.22	> 77

The next lines start with results.

IC50 [1] [µM]	IC50 [2] [µM]	SMILES	IC50 [3] [µM]
> 100	8.43	C=C(CCC1CCCCC1)C(O)Cc1c(O)cc(C)c(C=O)c1O (centres undefined)	87
> 100	7.53	C=C(CC/C=C(\C)CCC=C(C)C)C(O)Cc1c(O)cc(C)c(C=O)c1O (centres undefined)	> 80
> 100	30	C=C(C)C(O)Cc1c(O)cc(C)c(C=O)c1O (centres undefined)	> 130
> 100	10.6	C=C(CCc1c(C)cccc1C)C(O)Cc1c(O)cc(C)c(C=O)c1O (centres undefined)	45
14.7	1.98	C=C(CC[C@H]1[C@@H](C)CCCC1(C)C)C(O)Cc1c(O)cc(C)c(C=O)c1O (relative stereo)	46
